Shown are actives, neighbours in structure and some others; about 1.4% of the full set was active somewhere.
DAGLB inhibitor = DAGLB lipase inhibitors, primary screen, biochemical, fluorescence, HTS; inhibition, % at 5.17 µM; AID 504411, 2011; HEK293T DAGLB membrane lysate, EnzChek fluorogenic substrate; 340,000 compounds, 0.059% hits; in the data active = inhibition above about 34%;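 also: 0% = enzyme with vehicle and 100% = wells lacking enzyme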
Target sequence (Q8NCG7 whole entry, looked up): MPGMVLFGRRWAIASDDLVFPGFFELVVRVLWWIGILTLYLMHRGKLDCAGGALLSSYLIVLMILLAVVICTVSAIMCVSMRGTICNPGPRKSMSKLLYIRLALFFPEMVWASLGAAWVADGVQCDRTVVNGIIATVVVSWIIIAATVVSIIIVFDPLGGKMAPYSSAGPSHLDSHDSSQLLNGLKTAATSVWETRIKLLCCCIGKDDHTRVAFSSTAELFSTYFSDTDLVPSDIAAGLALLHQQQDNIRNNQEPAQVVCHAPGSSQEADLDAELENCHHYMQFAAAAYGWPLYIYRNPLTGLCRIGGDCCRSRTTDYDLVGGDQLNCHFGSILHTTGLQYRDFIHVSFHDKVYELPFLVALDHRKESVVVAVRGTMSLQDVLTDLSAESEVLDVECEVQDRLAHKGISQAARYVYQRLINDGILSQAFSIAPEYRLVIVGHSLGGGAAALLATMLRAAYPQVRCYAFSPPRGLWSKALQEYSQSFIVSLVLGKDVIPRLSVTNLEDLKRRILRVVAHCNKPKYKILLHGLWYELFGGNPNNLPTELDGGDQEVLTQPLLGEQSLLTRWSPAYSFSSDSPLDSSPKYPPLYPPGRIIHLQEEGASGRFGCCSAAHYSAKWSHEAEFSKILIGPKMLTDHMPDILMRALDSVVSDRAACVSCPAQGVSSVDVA
MT1-MMP act inh = blockers of MT1-MMP proenzyme processing, primary screen, HT1080 RFP-PRO-GFP cells, GFP/RFP fluorescence; GFP/RFP ratio fluorescence, overnight; percent of plate control window, DMSO zero; 360,000 compounds, 0.061% hits; GFP/RFP ratio change, % at 20 µM; Matrix metalloproteinase-14 (Homo sapiens), P50281;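 active = GFP/RFP ratio change of at least 30% with cell ATP level not reduced by more than half and red fluorescence within 50% of control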
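Compound: 20 µM single dose, 1% DMSO / System: HT1080 RFP-PRO-GFP cells / Controls: DMSO and RFP-L50D-GFP cell wells / Read-out basis: GFP/RFP fluorescence ratio / Schedule: overnight compound exposure at 37 °C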
DDE Tn7 FP inh = inhibitors of Tn7 peptide binding to fibrin DD(E), primary screen, biochemical, fluorescence polarization, human fibrin, Tn7 probe | FP displacement of FITC-Tn7 peptide from fibrin DD(E); 0% = median of compound wells per plate | inhibition, % at 8.3 µM | 370,000 compounds, 0.13% hits;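 active = inhibition above the mean of compounds falling within the control limits plus 3 SD of them, cut at about 14% in these data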;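 also: 0% = plate median of compound wells and 100% = 10 µM Aha-Tn7 peptide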
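Assay system: human fibrin DD(E) protein / Input: 2 µM fibrin DD(E) / Benchmarks: high control of 10 µM Aha-Tn7 peptide / Measured by: fluorescence polarization of the labelled Tn7 tracer / Medium: Tris buffer with calcium and detergent, pH 7.8 / Timing: 10 min compound pre-incubation, 3 h probe incubation at room temperature / Repeats: one replicate per compound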
Cardio protect = cardioprotection against H2O2-induced cell death, primary screen, uHTS, H9c2 cells, ATPLite luminescence | H9c2 cardiomyocytes, H2O2 injury protection, 2 h | protection from H2O2 cell death, % at 20 µM | 360,000 compounds, 0.63% hits | AID 588492, 2011;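 active = compounds giving at least 50% protection of heart cells from peroxide-induced death in the single-dose screen, raw or plate-pattern-corrected value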;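 also: 0% = DMSO wells with peroxide and 100% = DMSO wells without peroxide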
TAG inh = inhibitors of triacylglycerol accumulation, primary screen, cell-based, uHTS, fluorescence, H9c2; H9c2 cells, Nile Red lipid (TAG) fluorescence; cells loaded with 200 µM oleic acid; inhibition, % at 12.5 µM; 230,000 compounds, 0.66% hits; AID 651582, 2012;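 active = pattern-corrected inhibition of lipid staining of at least 50% with the nuclear-stain viability signal not falling by more than 50%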;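 also: 0% = DMSO wells and 100% = triacsin C control wells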
Tn6 DDE FP = inhibitors of Tn6 peptide binding to fibrin DD(E), primary screen, biochemical, fluorescence polarization, human fibrin, Tn6 probe | Fibrinogen beta chain (Homo sapiens), P02675 | Fibrin DD(E) TRITC-Tn6 fluorescence polarization displacement | inhibition, % at 8.3 µM | 370,000 compounds, 0.21% hits;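 active = inhibition above a per-campaign cutoff: mean of compounds within control limits plus 3 SD, cut at about 15% in these data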;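 also: 0% = median of all compound wells on the plate and 100% = blocking peptide control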
Tn6 DDE ctr = counter-screen for inhibitors of Tn6 peptide binding to fibrin DD(E); inhibition, % at 8.3 µM; TRITC-Tn6 fluorescence polarization displacement; 0% = median of compound wells, not DMSO; 680 compounds, 2% hits; shares compounds with Tn6 DDE FP;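 active = inhibition above the mean of test compounds lying between the control limits plus 3 SD of those, cut at about 14% in these data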;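 also: 0% = median of compound wells and 100% = wells with Aha-Tn7 blocking peptide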
DDE Tn6 confirm = inhibitors of Tn6 peptide binding to fibrin DD(E), confirmation, biochemical, fluorescence polarization, human fibrin, Tn6 probe | 680 compounds, 10% hits | inhibition, % at 8.3 µM | FP displacement of TRITC-Tn6 peptide from DD(E); 0% = per-plate median of test wells | shares compounds with Tn6 DDE FP | AID 720631, 2013;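 active = inhibition above the mean of compounds lying within the control limits plus 3 SD, cut at about 16% in these data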;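 also: 100% = high control wells holding a competing inhibitor peptide at 10 µM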
* hit, by the source's call; nt = no result given.

SMILES	DAGLB inhibitor	MT1-MMP act inh	DDE Tn7 FP inh	Cardio protect	TAG inh	Tn6 DDE FP	Tn6 DDE ctr	DDE Tn6 confirm
Cc1ccccc1Cn1c(=N)n(CC(O)c2ccco2)c2ccccc21 (centres undefined)	-0.9	2.8	4.2	-2.6	-17.7	-3.3	nt	nt
CN1/C(=C\C(=O)COC(=O)CN2C(=O)C3CC=CCC3C2=O)C(C)(C)c2ccccc21 (centres undefined)	-1.4	6.1	-0.9	-16.1	-26.4	-11.3	nt	nt
CCCC(NC(=O)CNC(=O)C(C)(C)C)C(=O)O (centres undefined)	-1.4	-2.0	3.0	1.6	13.8	15.6*	3.0	2.0
Cn1c(N)c(S(=O)(=O)N2CCN(c3cccc(Cl)c3)CC2)c(=O)n(C)c1=O	2.6	-3.7	5.5	6.8	7.1	15.9*	4.1	1.9
Cc1cc(NC(=O)C2CCCC2)nc2c1c(=O)oc1ccccc12	-7.9	-0.6	-5.0	33.1	22.0	3.0	nt	nt
Cc1ccc(Cl)cc1NC(=O)CN1C(=O)COc2ccc(S(=O)(=O)N3CCOCC3)cc21	4.5	9.3	5.7	-3.4	nt	16.0*	0.7	-2.9
COc1ccc(C(C(=O)NC2CCCCC2)N(C(=O)Cc2c[nH]c3ccccc23)c2ccccc2C)cc1OC (centres undefined)	2.3	-5.8	5.5	13.2	nt	7.1	nt	nt
CCN(CC)c1ccc2cc(C(N)=O)c(=O)oc2c1	-6.2	-13.7	-7.7	-2.5	nt	20.3*	1.2	-0.2
CC(=O)Oc1c(Cl)cc(Cl)cc1/C=C/c1ccc2ccccc2n1	-4.2	-264.8	1.6	-12.6	nt	-7.8	nt	nt
COc1cc(C(=O)NCC(=O)N/N=C/c2ccco2)cc(OC)c1OC	-0.7	0.9	6.0	1.9	nt	26.8*	-5.9	-12.9
CC(=O)Nc1ccc(C(=O)N/N=C/c2cc(Br)cc(Br)c2O)cc1	2.2	-11.2	-7.5	31.9	-3.1	-3.9	nt	nt
CCOC(=O)Nc1ccc2c(c1)Cc1cc([N+](=O)[O-])ccc1-2	0.5	0.8	-9.1	-3.7	-22.5	17.5*	-2.4	-10.2
O=C(Cn1cc([N+](=O)[O-])cn1)N1CCc2ccccc2C1	1.0	-3.2	5.5	-5.9	4.0	15.5*	-6.6	-10.1
O=c1cc(N2CCN(c3cccc(C(F)(F)F)c3)CC2)[nH]c(=O)n1C1CCCCC1	nt	nt	-10.0	nt	nt	-1.3	nt	nt
Cc1ccc(S(=O)(=O)N2CCN(c3nc(C)c4c(c3C#N)CC(C)(C)OC4)CC2)cc1	-7.4	-5.2	0.8	-1.4	8.4	15.6*	-0.1	-4.6
